≈ marks a conversion by molar mass, not a printed value. Bridge positions count the residues as written; N and C are the ends. Square brackets hold non-standard residues; d marks the D form. Triazole bridges read from a SMILES are 1,4-linked. Peptide text beside a SMILES is read from it. dLys(N3) = [N-]=[N+]=NCCCC[C@@H](N)C(=O)O; Lys(N3) = [N-]=[N+]=NCCCC[C@H](N)C(=O)O; Pra = C#CC[C@H](N)C(=O)O
Columns and labels:
Format in all cases: functional
Settings in all cases: time 16-18 hrs
Acinetobacter baumannii = assay: Antimicrobial activity against Acinetobacter baumannii ATCC 19606 assessed as reduction in bacterial growth incubated for 16 to 18 hrs by microdilution susceptibility test
Method in brief: (§1)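 Broth microdilution in Mueller–Hinton broth. Mid-log bacteria at 1 × 10⁶ CFU/mL final, peptide twofold serial dilutions 100 to 0.78 μM final. Incubated 16–18 h at 37 °C. MIC taken as the lowest concentration giving total (100%) growth inhibition.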

Pseudomonas aeruginosa = assay: Antimicrobial activity against Pseudomonas aeruginosa ATCC 27853 assessed as reduction in bacterial growth incubated for 16 to 18 hrs by microdilution susceptibility test; method in brief: as §1
Escherichia coli = assay: Antimicrobial activity against Escherichia coli ATCC 25922 assessed as reduction in bacterial growth incubated for 16 to 18 hrs by microdilution susceptibility test; method in brief: as §1
[1] = tested on: Staphylococcus epidermidis; assay: Antimicrobial activity against Staphylococcus epidermidis ATCC 12228 assessed as reduction in bacterial growth incubated for 16 to 18 hrs by microdilution susceptibility test; method in brief: as §1
Staphylococcus aureus = assay: Antimicrobial activity against Staphylococcus aureus ATCC 25923 assessed as reduction in bacterial growth incubated for 16 to 18 hrs by microdilution susceptibility test; method in brief: as §1
Priestia megaterium = assay: Antimicrobial activity against Bacillus megaterium Bm11 assessed as reduction in bacterial growth incubated for 16 to 18 hrs by microdilution susceptibility test; method in brief: as §1

| Structure (SMILES) | MIC (Acinetobacter baumannii) [µM] | MIC (Pseudomonas aeruginosa) [µM] | MIC (Escherichia coli) [µM] | MIC [1] [µM] | MIC (Staphylococcus aureus) [µM] | MIC (Priestia megaterium) [µM] |
| --- | --- | --- | --- | --- | --- | --- |
| CCC(C)[C@H](NC(=O)[C@H](CCCNC(=N)N)NC(=O)[C@]1(C)CCC/C=C/CCC[C@](C)(NC(=O)[C@H](Cc2ccccc2)NC(=O)[C@H](Cc2c[nH]c3ccccc23)NC(=O)[C@@H]2CCCN2C(=O)[C@@H](NC(=O)[C@@H](N)Cc2ccccc2)C(C)C)C(=O)N[C@@H](CCCCN)C(=O)N[C@@H](Cc2ccccc2)C(=O)N[C@H](CC(C)C)C(=O)N1)C(=O)N[C@@H](CC(C)C)C(N)=O (some centres undefined) | > 100 | > 100 | > 100 | > 100 | > 100 | 100 (≈ 172 µg/mL) |
| CC(C)C[C@H](NC(=O)[C@@H]1CCC(=O)NCCCC[C@H](NC(=O)[C@H](Cc2c[nH]c3ccccc23)NC(=O)[C@@H]2CCCN2C(=O)[C@@H](NC(=O)[C@@H](N)Cc2ccccc2)C(C)C)C(=O)N[C@@H](CO)C(=O)N[C@@H](CCCCN)C(=O)N[C@@H](Cc2ccccc2)C(=O)N[C@H](CC(C)C)C(=O)NCC(=O)N[C@@H](CCCNC(=N)N)C(=O)N1)C(N)=O (H-FVPWKSKF[dL]GREL-NH2; lactam 5-12) | > 100 | > 100 | > 100 | > 100 | > 100 | 100 (≈ 159 µg/mL) |
| CC[C@H](C)[C@@H]1NC(=O)[C@H](CCCNC(=N)N)NC(=O)CNC(=O)[C@H](NC(=O)[C@H](Cc2ccccc2)NC(=O)[C@H](CCCCN)NC(=O)[C@H](CO)NC(=O)[C@H](Cc2ccccc2)NC(=O)[C@H](Cc2c[nH]c3ccccc23)NC(=O)[C@@H]2CCCN2C(=O)[C@@H](NC(=O)[C@@H](N)Cc2ccccc2)C(C)C)CCCCNC(=O)CC[C@@H](C(N)=O)NC1=O | > 100 | > 100 | > 100 | > 100 | > 100 |  |
| CC(C)C[C@H](NC(=O)[C@@H]1CCCCn2cc(nn2)C[C@H](NC(=O)[C@H](CCCCN)NC(=O)[C@H](CO)NC(=O)[C@H](Cc2ccccc2)NC(=O)[C@H](Cc2c[nH]c3ccccc23)NC(=O)[C@@H]2CCCN2C(=O)[C@@H](NC(=O)[C@@H](N)Cc2ccccc2)C(C)C)C(=O)N[C@H](CC(C)C)C(=O)NCC(=O)N[C@@H](CCCNC(=N)N)C(=O)N1)C(N)=O (H-FVPWFSK[Pra][dL]GR[Lys(N3)]L-NH2; triazole 8-12) |  | > 100 |  | > 100 | > 100 |  |
| CC[C@H](C)[C@H](NC(=O)[C@H](CCCNC(=N)N)NC(=O)CNC(=O)[C@H]1CCCCn2cc(nn2)C[C@H](NC(=O)[C@H](Cc2c[nH]c3ccccc23)NC(=O)[C@@H]2CCCN2C(=O)[C@@H](NC(=O)[C@@H](N)Cc2ccccc2)C(C)C)C(=O)N[C@@H](CO)C(=O)N[C@@H](CCCCN)C(=O)N[C@@H](Cc2ccccc2)C(=O)N1)C(=O)N[C@@H](CC(C)C)C(N)=O (H-FVPW[Pra]SKF[dLys(N3)]GRIL-NH2; triazole 5-9) | 100 (≈ 160 µg/mL) | > 100 | 100 (≈ 160 µg/mL) | > 100 | > 100 |  |
| CC[C@H](C)[C@@H]1NC(=O)[C@H](CCCNC(=N)N)NC(=O)CNC(=O)[C@@H](CC(C)C)NC(=O)[C@H](Cc2ccccc2)NC(=O)[C@H](CCCCN)NC(=O)[C@@H](NC(=O)[C@H](Cc2ccccc2)NC(=O)[C@H](Cc2c[nH]c3ccccc23)NC(=O)[C@@H]2CCCN2C(=O)[C@@H](NC(=O)[C@@H](N)Cc2ccccc2)C(C)C)CCCCNC(=O)CC[C@@H](C(N)=O)NC1=O (H-FVPWFKKF[dL]GRIE-NH2; lactam 6-13) | > 100 | > 100 | > 100 | > 100 | > 100 |  |
| CC[C@H](C)[C@H](NC(=O)[C@H](CCCNC(=N)N)NC(=O)CNC(=O)[C@@H](CC(C)C)NC(=O)[C@@H]1CCCCn2cc(nn2)C[C@H](NC(=O)[C@@H]2CCCN2C(=O)[C@@H](NC(=O)[C@@H](N)Cc2ccccc2)C(C)C)C(=O)N[C@@H](Cc2ccccc2)C(=O)N[C@@H](CO)C(=O)N[C@@H](CCCCN)C(=O)N1)C(=O)N[C@@H](CC(C)C)C(N)=O (H-FVP[Pra]FSK[Lys(N3)][dL]GRIL-NH2; triazole 4-8) | > 100 | > 100 | > 100 | > 100 | > 100 |  |
| CC[C@H](C)[C@H](NC(=O)[C@H](CCCNC(=N)N)NC(=O)[C@@H]1CSSC[C@H](NC(=O)[C@H](Cc2ccccc2)NC(=O)[C@H](Cc2c[nH]c3ccccc23)NC(=O)[C@@H]2CCCN2C(=O)[C@@H](NC(=O)[C@@H](N)Cc2ccccc2)C(C)C)C(=O)N[C@@H](CCCCN)C(=O)N[C@@H](Cc2ccccc2)C(=O)N[C@H](CC(C)C)C(=O)N1)C(=O)N[C@@H](CC(C)C)C(N)=O (H-FVPWFCKF[dL]CRIL-NH2; disulfide 6-10) |  | > 100 |  |  | 100 (≈ 167 µg/mL) |  |
| CC[C@H](C)[C@@H]1NC(=O)[C@H](CCCNC(=N)N)NC(=O)CNC(=O)[C@@H](CC(C)C)NC(=O)[C@H](Cc2ccccc2)NC(=O)[C@H](CCCCN)NC(=O)[C@@H](NC(=O)[C@H](Cc2ccccc2)NC(=O)[C@H](Cc2c[nH]c3ccccc23)NC(=O)[C@@H]2CCCN2C(=O)[C@@H](NC(=O)[C@@H](N)Cc2ccccc2)C(C)C)Cc2cn(nn2)CCCC[C@@H](C(N)=O)NC1=O (H-FVPWF[Pra]KF[dL]GRI[Lys(N3)]-NH2; triazole 6-13) | > 100 | > 100 | > 100 | > 100 | > 100 |  |
| CC[C@H](C)[C@H](NC(=O)[C@H](CCCNC(=N)N)NC(=O)CNC(=O)[C@H]1CCC(=O)NCCCC[C@H](NC(=O)[C@H](Cc2c[nH]c3ccccc23)NC(=O)[C@@H]2CCCN2C(=O)[C@@H](NC(=O)[C@@H](N)Cc2ccccc2)C(C)C)C(=O)N[C@@H](CO)C(=O)N[C@@H](CCCCN)C(=O)N[C@@H](Cc2ccccc2)C(=O)N1)C(=O)N[C@@H](CC(C)C)C(N)=O (H-FVPWKSKF[dE]GRIL-NH2; lactam 5-9) | > 100 | > 100 | > 100 | > 100 | > 100 | 100 (≈ 159 µg/mL) |
| CC(C)C[C@H](NC(=O)[C@@H]1CCC(=O)NCCCC[C@H](NC(=O)[C@H](CCCCN)NC(=O)[C@H](CO)NC(=O)[C@H](Cc2ccccc2)NC(=O)[C@H](Cc2c[nH]c3ccccc23)NC(=O)[C@@H]2CCCN2C(=O)[C@@H](NC(=O)[C@@H](N)Cc2ccccc2)C(C)C)C(=O)N[C@H](CC(C)C)C(=O)NCC(=O)N[C@@H](CCCNC(=N)N)C(=O)N1)C(N)=O (H-FVPWFSKK[dL]GREL-NH2; lactam 8-12) | > 100 | > 100 | > 100 | > 100 | > 100 |  |
| CC[C@H](C)[C@H](NC(=O)[C@H](CCCNC(=N)N)NC(=O)CNC(=O)[C@@H](CC(C)C)NC(=O)[C@@H]1CCC(=O)NCCCC[C@H](NC(=O)[C@@H]2CCCN2C(=O)[C@@H](NC(=O)[C@@H](N)Cc2ccccc2)C(C)C)C(=O)N[C@@H](Cc2ccccc2)C(=O)N[C@@H](CO)C(=O)N[C@@H](CCCCN)C(=O)N1)C(=O)N[C@@H](CC(C)C)C(N)=O (H-FVPKFSKE[dL]GRIL-NH2; lactam 4-8) | > 100 | > 100 | > 100 | > 100 | > 100 | > 100 |

— ChEMBL document CHEMBL5223087, “First-in-Class Cyclic Temporin L Analogue: Design, Synthesis, and Antimicrobial Assessment” (J Med Chem, 2021)
